# From ChEMBL document CHEMBL1671691 (Antimicrob Agents Chemother, 2010)
# Tests used:
# [1] = system: Influenza A virus; experiment: Antiviral activity against sInfluenza A virus (A/Washington/29/2009(H1N1)) infected in MDCK cells from Mill Hill assessed as log reduction in viral titer at 42.7 uM after 24 hrs by immunofluorescent assay; format: functional, Influenza A virus (A/Washington/29/2009(H1N1))
# Summary of the method: (§1)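 MDCK cells (ATCC or Mill Hill) infected with 2009 pandemic H1N1 at MOI ~0.01, 1 h adsorption at 4°C, washed. DMEM with 2 μg/ml TPCK-trypsin plus drug for 24 h at 37°C. Supernatants titrated on MDCK cells by focus formation: methanol/acetic acid fixation, anti-nucleoprotein MAbs, FITC secondary, foci counted. Titre as log10 FFU per 100 μl; detection limit <10 FFU; quadruplicate wells.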
# [2] = system: Influenza A virus; experiment: Antiviral activity against Influenza A virus (A/Washington/29/2009(H1N1)) infected in MDCK cells from Mill Hill assessed as log reduction in viral titer at 128 uM after 24 hrs by immunofluorescent assay; format: functional
# Summary of the method: (§2)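 Yield reduction in MDCK-ATCC or MDCK-Mill Hill cells infected at MOI ∼0.01. Adsorption 1 h at 4°C, washed, then DMEM with 2 μg/ml TPCK-trypsin and drug. At 24 h, supernatants were titrated by immunofluorescent focus assay on MDCK cells with anti-NP monoclonals and FITC secondary. Titres as log10 FFU per 100 μl; detection limit <10 FFU. Quadruplicate, mean ± SD.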
# [3] = system: Influenza A virus; experiment: Antiviral activity against Influenza A virus (A/Mexico/4604/2009(H1N1)) infected in MDCK cells from Mill Hill assessed as log reduction in viral titer at 42.7 uM after 24 hrs by immunofluorescent assay; format: functional; summary of the method: as §2
# [4] = system: Influenza A virus; experiment: Antiviral activity against sInfluenza A virus (A/Washington/29/2009(H1N1)) infected in MDCK cells from ATCC assessed as log reduction in viral titer at 14.2 uM after 24 hrs by immunofluorescent assay; format: functional, Influenza A virus (A/Washington/29/2009(H1N1)); summary of the method: as §1
# [5] = system: Influenza A virus; experiment: Antiviral activity against Influenza A virus (A/Mexico/4604/2009(H1N1)) infected in MDCK cells from ATCC assessed as inhibition of viral replication after 3 days by microscopic analysis using crystal violet stain; format: functional
# Summary of the method: (§3)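 Confluent MDCK-ATCC monolayers infected with virus diluted to give 15–45 plaques/well. Adsorption 1 h at 37°C without drug, then washed. Overlaid with 0.8% agarose in MEM containing drug plus TPCK-trypsin: 3 μg/ml for seasonal viruses, 2 μg/ml for 2009 A(H1N1). Incubated 3 days at 37°C, 5% CO2. Ethanol-fixed, crystal violet-stained, plaques counted. EC50 by curve fit; duplicates on three occasions, mean ± SD.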
# [6] = system: Influenza A virus; experiment: Antiviral activity against Influenza A virus (A/Mexico/4604/2009(H1N1)) infected in MDCK cells from ATCC assessed as log reduction in viral titer at 128 uM after 24 hrs by immunofluorescent assay; format: functional; summary of the method: as §2
# [7] = system: Influenza A virus; experiment: microbe, parasite or virus in culture; conditions: (A/duck/Vietnam/NCVD93/2007 clade 2.3.4 (H5N1)), MDCK, 72 h
# [8] = system: Influenza A virus; experiment: Antiviral activity against Influenza A virus (A/Mexico/4604/2009(H1N1)) infected in MDCK cells from Mill Hill assessed as log reduction in viral titer at 128 uM after 24 hrs by immunofluorescent assay; format: functional; summary of the method: as §2
# [9] = system: Influenza A virus; experiment: microbe, parasite or virus in culture; conditions: MDCK, 72 h
# [10] = system: Influenza A virus; experiment: Antiviral activity against Influenza A virus (A/California/04/2009(H1N1)) infected in MDCK cells from Mill Hill assessed as log reduction in viral titer at 1.6 uM after 24 hrs by immunofluorescent assay; format: functional; summary of the method: as §2
# [11] = system: Influenza A virus; experiment: Antiviral activity against sInfluenza A virus (A/Washington/29/2009(H1N1)) infected in MDCK cells from ATCC assessed as log reduction in viral titer at 42.7 uM after 24 hrs by immunofluorescent assay; format: functional, Influenza A virus (A/Washington/29/2009(H1N1)); summary of the method: as §1
# [12] = system: Influenza A virus; experiment: Antiviral activity against sInfluenza A virus (A/California/04/2009(H1N1)) infected in MDCK cells from ATCC assessed as log reduction in viral titer at 42.7 uM after 24 hrs by immunofluorescent assay; format: functional; summary of the method: as §1
# [13] = system: Influenza A virus; experiment: microbe, parasite or virus in culture; conditions: MDCK, 72 h; remark: listed apart in the source
# [14] = system: Influenza A virus; experiment: Antiviral activity against Influenza A virus (A/Mexico/4604/2009(H1N1)) infected in MDCK cells from Mill Hill assessed as log reduction in viral titer at 14.2 uM after 24 hrs by immunofluorescent assay; format: functional; summary of the method: as §2
# [15] = system: Influenza A virus; experiment: Antiviral activity against sInfluenza A virus (A/Washington/29/2009(H1N1)) infected in MDCK cells from ATCC assessed as log reduction in viral titer at 128 uM after 24 hrs by immunofluorescent assay; format: functional, Influenza A virus (A/Washington/29/2009(H1N1)); summary of the method: as §1
# [16] = system: Influenza A virus; experiment: Antiviral activity against adamantane-, oseltamivir-, zanamivir-susceptible Influenza A virus (A/Georgia/17/2006(H1N1)) infected in MDCK cells assessed as inhibition of viral replication after 3 days by microscopic analysis using crystal violet stain; format: functional, organism-based; conditions: 72 h; summary of the method: as §3
# [17] = system: Influenza A virus; experiment: Antiviral activity against sInfluenza A virus (A/Washington/29/2009(H1N1))) infected in MDCK cells from Mill Hill assessed as log reduction in viral titer at 14.2 uM after 24 hrs by immunofluorescent assay; format: functional, Influenza A virus (A/Washington/29/2009(H1N1)); summary of the method: as §1
# [18] = system: Influenza A virus; experiment: Antiviral activity against Influenza A virus (A/Mexico/4604/2009(H1N1)) infected in MDCK cells from ATCC assessed as log reduction in viral titer at 14.2 uM after 24 hrs by immunofluorescent assay; format: functional; summary of the method: as §2
# [19] = system: Influenza A virus; experiment: Antiviral activity against Influenza A virus (A/Illinois/10/2009(H1N1)) infected in MDCK cells from ATCC assessed as log reduction in viral titer at 128 uM after 24 hrs by immunofluorescent assay; format: functional; summary of the method: as §2
# [20] = system: Influenza A virus; experiment: Antiviral activity against Influenza A virus (A/California/04/2009(H1N1)) infected in MDCK cells from ATCC assessed as inhibition of viral replication after 3 days by microscopic analysis using crystal violet stain; format: functional; summary of the method: as §3
# [21] = system: Influenza A virus; experiment: Antiviral activity against sInfluenza A virus (A/California/04/2009(H1N1)) infected in MDCK cells from Mill Hill assessed as log reduction in viral titer at 4.7 uM after 24 hrs by immunofluorescent assay; format: functional; summary of the method: as §1
# [22] = system: Influenza A virus; experiment: Antiviral activity against Influenza A virus (A/Mexico/4604/2009(H1N1)) infected in MDCK cells from Mill Hill assessed as log reduction in viral titer at 1.6 uM after 24 hrs by immunofluorescent assay; format: functional; summary of the method: as §2
# [23] = system: Influenza A virus; experiment: microbe, parasite or virus in culture; conditions: MDCK, 72 h; remark: listed apart in the source
# [24] = system: Influenza A virus; experiment: Antiviral activity against Influenza A virus (A/California/04/2009(H1N1)) infected in MDCK cells from Mill Hill assessed as inhibition of viral replication after 3 days by microscopic analysis using crystal violet stain; format: functional
# [25] = system: Influenza A virus; experiment: Antiviral activity against Influenza A virus (A/Mexico/4604/2009(H1N1)) infected in MDCK cells from ATCC assessed as log reduction in viral titer at 4.7 uM after 24 hrs by immunofluorescent assay; format: functional; summary of the method: as §2
compound,measurement,setting,value
NC(=O)c1nc(F)cnc1O [FAVIPIRAVIR],log10FFU,[1],1.5
same,log10FFU,[2],<1
same,log10FFU,[3],2.1
same,log10FFU,[4],2.2
same,log10FFU,[5],0.35
same,log10FFU,[6],<1
same,EC50,[7],1590 nM
same,log10FFU,[8],<1
same,EC50,[9],380 nM
same,log10FFU,[10],4.1
same,log10FFU,[11],1.8
same,log10FFU,[12],<1
same,EC50,[13],960 nM
same,log10FFU,[14],4.6
same,log10FFU,[15],1
same,EC50,[16],1460 nM
same,log10FFU,[17],3.1
same,log10FFU,[18],2.4
same,log10FFU,[19],<1
same,log10FFU,[20],0.48
same,log10FFU,[21],3.6
same,log10FFU,[22],6.2
same,EC50,[23],3630 nM
same,log10FFU,[24],3.75
same,log10FFU,[25],3.5
